“Also recorded” adds a separate entry of the source.
Experiments:
Assay type in all cases: cell-based
TRPML3 [1] = target: T1, TRPML3 (Homo sapiens, UniProt Q8TDD5); conditions: HEK293, read-out: Max % Activation (TRPML3)
T1 sequence (Q8TDD5 1-553): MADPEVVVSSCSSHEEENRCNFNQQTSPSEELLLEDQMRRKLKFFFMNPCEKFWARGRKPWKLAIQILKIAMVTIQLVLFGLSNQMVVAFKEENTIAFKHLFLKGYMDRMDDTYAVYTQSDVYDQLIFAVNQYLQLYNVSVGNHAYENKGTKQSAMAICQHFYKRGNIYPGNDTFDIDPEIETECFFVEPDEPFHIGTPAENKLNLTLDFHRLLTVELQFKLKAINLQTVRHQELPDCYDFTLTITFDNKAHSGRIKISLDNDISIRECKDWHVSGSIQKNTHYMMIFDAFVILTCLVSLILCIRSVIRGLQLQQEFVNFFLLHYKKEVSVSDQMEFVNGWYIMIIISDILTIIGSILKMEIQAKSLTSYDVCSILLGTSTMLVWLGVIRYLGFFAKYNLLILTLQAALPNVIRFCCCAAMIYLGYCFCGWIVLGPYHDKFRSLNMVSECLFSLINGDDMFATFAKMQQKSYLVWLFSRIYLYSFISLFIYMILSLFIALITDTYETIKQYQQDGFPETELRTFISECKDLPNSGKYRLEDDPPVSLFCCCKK
Outline: (§1)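 HEK293 lines stably expressed YFP-fused human TRPML3 or zebrafish TRPN1 (G418 0.8 mg/ml, twice subcloned) and were plated at 1,500 cells/well for 23 h at 37 °C. After Fluo-8 loading (1 h 37 °C, 30 min RT), a 5 s basal read and 120 s post-addition read were taken. Max/basal ratios were normalized to DMSO and carbachol (87 µM).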

danio rerio TRPN1 = danio rerio TRPN1 (Danio rerio, UniProt Q7T1G6); conditions: for Emax: HEK293, read-out: Max % Activation (Control)
Outline: as §1

TRPML3 [2] = target: T1, TRPML3; assay: Fura-2 calcium imaging, HEK293 cells transiently expressing TRPML3; conditions: for ⊗F340/F380 (TRPML3): 10 µM compound, mean ±SEM (n≥3); for kinetics of intracellular calcium increase: TRPML3-transfected HEK293 cells
Outline: (§2)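 HEK293 cells were transiently transfected (Genejammer) with the human channel construct or YFP control and measured 24 h later. Cells on glass coverslips were loaded with 4 µM fura-2-AM in bath solution (mM: 138 NaCl, 6 KCl, 2 MgCl2, 2 CaCl2, 10 HEPES, 5.5 D-glucose; pH 7.4). Compounds were applied at 10 µM and the F340/F380 ratio recorded. Values are mean ± SEM, n≥3.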

TRPML3 [3] = target: T1, TRPML3; assay: Whole-cell patch-clamp, HEK293 cells transiently transfected with TRPML3; conditions: for nA/pF (-80 mV) (TRPML3): current density at −80 mV, 10 µM in standard bath solution, mean ±SEM (n≥3); for average current density relative to constitutively active TRPML3 A419P: whole-cell, −80 mV
Outline: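 Whole-cell patch clamp was done on HEK293 cells 24 h after transient transfection with human TRPML3 or YFP; constitutively active TRPML3(A419P) cells served as positive control. Bath solution (mM): 138 NaCl, 5.4 KCl, 2 MgCl2, 2 CaCl2, 10 HEPES, 10 d-glucose; pH 7.4. Pipette solution (mM): 140 CsCl, 10 HEPES, 3 ATP-Na, 1 BAPTA, 2 MgCl2; pH 7.2. Compounds at 10 µM were perfused. Capacitance-normalized current at −80 mV is reported as mean ± SEM, n≥3.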

[4] = system: YFP-expressing HEK293 cells; assay: Fura-2 calcium imaging, YFP-expressing HEK293 cells; conditions: mean ±SEM (n≥3)
Outline: as §2

TRPML3 [5] = target: T1, TRPML3; assay: Excised; conditions: patches held at −80 mV
[6] = target: T2, TRPML3 coexpressed with TRPML1 (Homo sapiens, UniProt Q8TDD5); assay: Calcium imaging, HEK293 cells coexpressing TRPML3 with TRPML1; conditions: 10 µM
T2 sequence (Q8TDD5 1-553): T1 sequence (Q8TDD5 1-553)
Outline: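 Human TRPML3 and TRPML1 were transiently coexpressed in HEK293 cells (Genejammer) and imaged 24 h post-transfection. Cells on glass coverslips were loaded with 4 μM fura-2-AM in bath solution (mM: 138 NaCl, 6 KCl, 2 MgCl₂, 2 CaCl₂, 10 HEPES, 5.5 D-glucose, pH 7.4) and read on a monochromator imaging system. Test compound was 10 μM. Mean ± SEM, n≥3 independent experiments, 20–30 cells each.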

TRPML2 = target: T3, TRPML2 (Homo sapiens, UniProt Q8IZK6); assay: Fura-2 calcium imaging, HEK293 cells expressing TRPML2; conditions: 10 µM
T3 sequence (Q8IZK6 1-566): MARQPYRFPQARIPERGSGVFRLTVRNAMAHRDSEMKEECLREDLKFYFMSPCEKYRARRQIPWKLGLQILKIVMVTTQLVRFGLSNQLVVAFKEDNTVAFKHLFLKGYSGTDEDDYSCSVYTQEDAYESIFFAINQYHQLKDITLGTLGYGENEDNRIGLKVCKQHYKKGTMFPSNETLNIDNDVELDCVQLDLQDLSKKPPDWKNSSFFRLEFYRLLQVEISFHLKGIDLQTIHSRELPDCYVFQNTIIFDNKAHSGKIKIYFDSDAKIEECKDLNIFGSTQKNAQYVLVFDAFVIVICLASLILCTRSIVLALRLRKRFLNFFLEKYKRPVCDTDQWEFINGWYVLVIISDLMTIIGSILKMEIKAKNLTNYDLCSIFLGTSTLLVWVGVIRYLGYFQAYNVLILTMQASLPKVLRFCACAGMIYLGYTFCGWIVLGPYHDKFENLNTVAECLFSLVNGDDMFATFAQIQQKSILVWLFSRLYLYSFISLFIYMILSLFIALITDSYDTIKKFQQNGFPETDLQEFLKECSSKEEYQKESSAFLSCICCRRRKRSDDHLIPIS
Outline: as §2

TRPML3 [7] = target: T1, TRPML3; assay: Whole-cell patch-clamp with intracellular application; conditions: for response to intracellular application (infusion): whole-cell, −80 mV
TRPML1(NC) = TRPML1(NC) (Homo sapiens, UniProt Q9GZU1); assay: Fura-2 calcium imaging, HEK293 cells expressing TRPML1; conditions: 10 µM, plasma membrane-localized TRPML1 variant
Outline: as §2

Chain of danio rerio TRPN1 (Q7T1G6 1-1614): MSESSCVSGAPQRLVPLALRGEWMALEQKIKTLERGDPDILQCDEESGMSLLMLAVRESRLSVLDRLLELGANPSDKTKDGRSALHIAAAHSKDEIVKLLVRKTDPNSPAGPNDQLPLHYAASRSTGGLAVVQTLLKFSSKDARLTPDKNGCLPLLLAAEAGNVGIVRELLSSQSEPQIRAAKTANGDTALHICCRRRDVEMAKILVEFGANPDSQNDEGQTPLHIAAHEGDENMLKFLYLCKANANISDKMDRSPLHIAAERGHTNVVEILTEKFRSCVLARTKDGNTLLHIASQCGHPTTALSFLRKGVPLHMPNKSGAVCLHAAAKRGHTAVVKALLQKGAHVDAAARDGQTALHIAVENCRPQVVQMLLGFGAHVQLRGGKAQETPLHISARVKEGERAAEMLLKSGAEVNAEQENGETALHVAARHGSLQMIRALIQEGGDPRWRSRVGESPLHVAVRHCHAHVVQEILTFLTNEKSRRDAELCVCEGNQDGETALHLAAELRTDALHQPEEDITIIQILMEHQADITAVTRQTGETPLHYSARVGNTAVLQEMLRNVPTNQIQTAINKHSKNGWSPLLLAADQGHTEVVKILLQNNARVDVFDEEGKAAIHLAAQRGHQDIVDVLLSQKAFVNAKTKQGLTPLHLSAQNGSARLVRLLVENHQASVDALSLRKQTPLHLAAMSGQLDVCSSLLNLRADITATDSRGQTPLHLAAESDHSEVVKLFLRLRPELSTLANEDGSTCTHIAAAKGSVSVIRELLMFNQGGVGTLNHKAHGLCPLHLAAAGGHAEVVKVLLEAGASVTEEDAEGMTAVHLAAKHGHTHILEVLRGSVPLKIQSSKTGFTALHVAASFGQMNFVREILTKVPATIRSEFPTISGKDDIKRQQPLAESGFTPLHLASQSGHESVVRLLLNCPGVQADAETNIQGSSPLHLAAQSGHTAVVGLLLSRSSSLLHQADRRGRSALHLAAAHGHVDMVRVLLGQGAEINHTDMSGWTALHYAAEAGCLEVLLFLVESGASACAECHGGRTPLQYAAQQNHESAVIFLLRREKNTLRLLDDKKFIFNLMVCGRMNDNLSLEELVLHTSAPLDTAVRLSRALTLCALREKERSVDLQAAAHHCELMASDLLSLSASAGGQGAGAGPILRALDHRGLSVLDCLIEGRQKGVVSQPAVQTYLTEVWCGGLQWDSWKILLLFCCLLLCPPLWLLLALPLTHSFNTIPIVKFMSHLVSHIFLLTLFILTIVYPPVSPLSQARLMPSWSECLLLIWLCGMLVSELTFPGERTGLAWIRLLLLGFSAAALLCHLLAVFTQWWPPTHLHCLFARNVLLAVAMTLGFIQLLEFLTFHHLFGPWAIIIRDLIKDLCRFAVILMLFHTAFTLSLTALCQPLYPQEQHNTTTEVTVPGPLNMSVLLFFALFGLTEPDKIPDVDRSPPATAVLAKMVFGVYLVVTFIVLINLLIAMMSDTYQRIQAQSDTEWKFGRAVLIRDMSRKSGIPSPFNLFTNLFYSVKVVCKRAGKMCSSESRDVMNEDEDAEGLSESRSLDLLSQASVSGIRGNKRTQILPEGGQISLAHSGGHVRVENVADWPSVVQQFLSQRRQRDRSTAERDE
Chain of TRPML1(NC) (Q9GZU1 17-572 limits assumed): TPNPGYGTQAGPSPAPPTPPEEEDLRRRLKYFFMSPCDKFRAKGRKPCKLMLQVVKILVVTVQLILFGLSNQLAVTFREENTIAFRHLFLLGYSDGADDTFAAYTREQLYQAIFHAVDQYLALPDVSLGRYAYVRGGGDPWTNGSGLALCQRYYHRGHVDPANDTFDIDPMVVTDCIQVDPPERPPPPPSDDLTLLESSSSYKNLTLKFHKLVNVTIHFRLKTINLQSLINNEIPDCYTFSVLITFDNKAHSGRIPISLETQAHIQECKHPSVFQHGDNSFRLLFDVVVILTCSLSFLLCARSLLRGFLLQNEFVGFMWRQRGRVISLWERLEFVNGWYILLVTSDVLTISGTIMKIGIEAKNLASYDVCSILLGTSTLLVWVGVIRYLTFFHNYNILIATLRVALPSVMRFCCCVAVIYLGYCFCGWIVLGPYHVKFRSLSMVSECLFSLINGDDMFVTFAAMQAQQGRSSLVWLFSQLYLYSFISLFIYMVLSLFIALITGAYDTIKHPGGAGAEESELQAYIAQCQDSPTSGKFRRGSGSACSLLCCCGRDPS

Structure (SMILES): COc1ccccc1C1CN=NC12CCCc1ccccc1C2=O (stereo not shown) [SF-61, 4-(2-methoxyphenyl)spiro[3,4-dihydropyrazole-5,8’-6,7-dihydro-5H-benzo[7]annulene]-9’-one]
- Emax (TRPML3 [1]): 102 ± 22%
- EC50 (danio rerio TRPN1): > 29.9 µM
- Emax (danio rerio TRPN1): 2 ± 1%
- ⊗F340/F380 (TRPML3) (TRPML3 [2]): 0.56 ±0.03
- nA/pF (-80 mV) (TRPML3) (TRPML3 [3]): −0.07 ±0.01 nA/pF

Structure (SMILES): CCOc1ccc(S(=O)(=O)NC(C)(C)C)cc1-c1nc(=O)c2c([nH]1)c(C(C)(C)C)nn2C [SN-1, N-tert-butyl-3-(3-tert-butyl-1-methyl-7-oxo-4H-pyrazolo[4,3-d]pyrimidin-5-yl)-4-ethoxybenzenesulfonamide]
- Emax (TRPML3 [1]): 151 ± 14%
- EC50 (danio rerio TRPN1): > 29.9 µM
- Emax (danio rerio TRPN1): 6%
- ⊗F340/F380 (TRPML3) (TRPML3 [2]): 1.15 ±0.06
- ⊗F340/F380 (Control) [4]: 0.005 ±0.004
- nA/pF (-80 mV) (TRPML3) (TRPML3 [3]): −0.33 ±0.10 nA/pF
- average current density relative to constitutively active TRPML3 A419P (TRPML3 [3]): comparable to average current densities obtained from cells expressing the constitutively active varitint-waddler mutant isoform A419P

Structure (SMILES): CCOc1ccc(S(=O)(=O)N2CCCCCC2)c2ccccc12 [SF-31, 1-(4-ethoxynaphthalen-1-yl)sulfonylazepane]
- Emax (TRPML3 [1]): 130 ± 20%
- EC50 (danio rerio TRPN1): > 29.9 µM
- Emax (danio rerio TRPN1): 2 ± 1%
- ⊗F340/F380 (TRPML3) (TRPML3 [2]): 1.00 ±0.10
- ⊗F340/F380 (Control) [4]: −0.011 ±0.001
- nA/pF (-80 mV) (TRPML3) (TRPML3 [3]): −0.19 ±0.03 nA/pF
- average current density relative to constitutively active TRPML3 A419P (TRPML3 [3]): comparable to average current densities obtained from cells expressing the constitutively active varitint-waddler mutant isoform A419P

Structure (SMILES): O=S(=O)(Nc1ccccc1N1CCOCC1)c1ccc(Cl)s1 [SF-23, 5-chloro-N-(2-morpholin-4-ylphenyl)thiophene-2-sulfonamide]
- Emax (TRPML3 [1]): 174 ± 1%
- EC50 (danio rerio TRPN1): > 29.9 µM
- Emax (danio rerio TRPN1): 1 ± 1%
- ⊗F340/F380 (TRPML3) (TRPML3 [2]): 0.93 ±0.07
- ⊗F340/F380 (Control) [4]: 0.005 ±0.005
- nA/pF (-80 mV) (TRPML3) (TRPML3 [3]): −0.37 ±0.08 nA/pF
- average current density relative to constitutively active TRPML3 A419P (TRPML3 [3]): comparable to average current densities obtained from cells expressing the constitutively active varitint-waddler mutant isoform A419P
- TRPML3 activity in excised patches (TRPML3 [5]): markedly increased TRPML3 activity
- calcium imaging response when TRPML1 was coexpressed with TRPML3 [6]: strong reduction of the calcium imaging responses

Structure (SMILES): CCOc1ccc(S(=O)(=O)N2CCCCC2)c(C)c1C [SF-32, 1-(4-ethoxy-2,3-dimethylphenyl)sulfonylpiperidine]
- Emax (TRPML3 [1]): 119 ± 5%
- EC50 (danio rerio TRPN1): > 29.9 µM
- Emax (danio rerio TRPN1): 2 ± 1%
- ⊗F340/F380 (TRPML3) (TRPML3 [2]): 0.52 ±0.05
- nA/pF (-80 mV) (TRPML3) (TRPML3 [3]): −0.02 ±0.01 nA/pF

Structure (SMILES): Cc1ccc(N2CCN(S(=O)(=O)N3CCCCC3)CC2)c(C)c1 [SF-41, 1-(2,4-dimethylphenyl)-4-piperidin-1-ylsulfonylpiperazine]
- Emax (TRPML3 [1]): 138 ± 12%
- EC50 (danio rerio TRPN1): > 29.9 µM
- Emax (danio rerio TRPN1): 12 ± 1%
- ⊗F340/F380 (TRPML3) (TRPML3 [2]): 0.99 ±0.07
- kinetics of intracellular calcium increase (TRPML3 [2]): much more rapid increase than the other compounds
- ⊗F340/F380 (Control) [4]: 0.015 ±0.001
- nA/pF (-80 mV) (TRPML3) (TRPML3 [3]): −0.42 ±0.07 nA/pF
- average current density relative to constitutively active TRPML3 A419P (TRPML3 [3]): Stronger responses
- response in HEK293 cells expressing TRPML2 (TRPML2): elicited responses

Structure (SMILES): Cc1ccccc1S(=O)(=O)c1c(C)cc(C)n(C(C)C)c1=O [SF-81, 4,6-dimethyl-3-(2-methylphenyl)sulfonyl-1-propan-2 ylpyridin-2-one]
- Emax (TRPML3 [1]): 138 ± 21%
- EC50 (danio rerio TRPN1): > 29.9 µM
- Emax (danio rerio TRPN1): 1%
- ⊗F340/F380 (TRPML3) (TRPML3 [2]): 0.62 ±0.05
- average current density relative to constitutively active TRPML3 A419P (TRPML3 [3]): comparable to average current densities obtained from cells expressing the constitutively active varitint-waddler mutant isoform A419P
- response in HEK293 cells expressing TRPML2 (TRPML2): elicited responses

Structure (SMILES): Cc1ccc(S(=O)(=O)n2nccc2-c2c(-c3ccc(Cl)cc3)noc2C)cc1 [SF-11, 3-(4-chlorophenyl)-5-methyl-4-[2-(4-methylphenyl)sulfonylpyrazol-3-yl]-1,2-oxazole]
- Emax (TRPML3 [1]): 135 ± 20%
- EC50 (danio rerio TRPN1): > 29.9 µM
- Emax (danio rerio TRPN1): 8 ± 1%
- ⊗F340/F380 (TRPML3) (TRPML3 [2]): 0.72 ±0.05
- nA/pF (-80 mV) (TRPML3) (TRPML3 [3]): −0.14 ±0.02 nA/pF
- response to intracellular application (infusion) (TRPML3 [7]): elicited responses when applied intracellularly

Structure (SMILES): O=S(=O)(Nc1ccccc1N1CCCCC1)c1ccc(Cl)s1 [SF-22, 5-chloro-N-(2-piperidin-1-ylphenyl)thiophene-2-sulfonamide]
- Emax (TRPML3 [1]): 156 ± 16%
- EC50 (danio rerio TRPN1): > 29.9 µM
- Emax (danio rerio TRPN1): 1%
- ⊗F340/F380 (TRPML3) (TRPML3 [2]): 1.00 ±0.07
- nA/pF (-80 mV) (TRPML3) (TRPML3 [3]): −0.24 ±0.06 nA/pF
- average current density relative to constitutively active TRPML3 A419P (TRPML3 [3]): comparable to average current densities obtained from cells expressing the constitutively active varitint-waddler mutant isoform A419P
- activation of mutant TRPML1(NC) isoform (TRPML1(NC)): able to activate this channel; also recorded: can be activated by compound SF-22
- TRPML3 activity in excised patches (TRPML3 [5]): markedly increased TRPML3 activity
- cell membrane permeability (TRPML3 [7]; inferred from intracellular infusion experiment): not cell permeable
- response to intracellular application (infusion) (TRPML3 [7]): did not elicit a response when infused into the cells
- calcium imaging response when TRPML1 was coexpressed with TRPML3 [6]: strong reduction of the calcium imaging responses

Structure (SMILES): CCCOc1cc(C)c(Cl)cc1S(=O)(=O)N(CC)CC [SF-33, 5-chloro-N,N-diethyl-4-methyl-2-propoxybenzenesulfonamide]
- Emax (TRPML3 [1]): 119 ± 21%
- EC50 (danio rerio TRPN1): > 29.9 µM
- Emax (danio rerio TRPN1): 2 ± 1%
- ⊗F340/F380 (TRPML3) (TRPML3 [2]): 0.65 ±0.10
- kinetics of intracellular calcium increase (TRPML3 [2]): slowest kinetics
- nA/pF (-80 mV) (TRPML3) (TRPML3 [3]): −0.06 ±0.02 nA/pF

Structure (SMILES): CCCN(CCC)S(=O)(=O)c1ccc(C(=O)O)cc1 [probenicid, 4-(dipropylsulfamoyl)benzoic acid, reference compound]
- intracellular calcium response in TRPML3-transfected cells (TRPML3 [2]): did not elicit any responses
- TRPML3 activation in whole-cell patch-clamp (TRPML3 [3]; control compound): did not activate TRPML3

From paper PMC2834294 (Chemistry & biology, 2010)
